In one series the test system is CCRF-CEM. Kind of series: Cytotoxicity against human CEM cells after 3 days. Format: cell-based. As to conditions: 72 h.
For a further series, the system named is PBMC. Kind of series: Cytotoxicity against human PBMC after 3 days. In kind it is cell-based. The conditions noted are these: 72 h. A digest of the protocol: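 CC50 was measured in human peripheral blood mononuclear (PBM) cells, the human T-cell-derived CEM line, and African green monkey kidney epithelial Vero cells. Dose–response was fitted from at least four concentrations, each run in triplicate and reported as the mean.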

Series [1] has as its system Hepatitis C virus. In words: Antiviral activity against HCV1b infected in human HuH7 cells assessed as inhibition of viral replication by RT-PCR analysis. Format: functional, organism-based, Hepacivirus hominis. As to conditions: genotype 1b, Huh-7. A digest of the protocol:
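Huh7 cells carrying a subgenomic genotype 1b HCV replicon were treated with compound, and HCV RNA replication was measured. HCV RNA and ribosomal RNA were extracted and amplified together, and cytotoxicity in Huh7 was read at the same time. EC50 and EC90 came from dose–response curves of at least four concentrations, each run in triplicate, and are reported as means.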

The test system of a further series is Vero. In words: Cytotoxicity against african green monkey Vero cells after 3 days. Format: cell-based. As to conditions: chlorocebus sabaeus, 72 h.
Series [2] is described as follows: Therapeutic index, ratio of CC50 for human CEM cells to EC50 for HCV1b. In kind it is cell-based, CCRF-CEM. A digest of the protocol: (§1)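 The index is CC50/EC50. EC50 came from Huh7 cells carrying a subgenomic genotype 1b HCV replicon, with HCV RNA quantified by extraction and amplification alongside rRNA. CC50 was measured in PBM, CEM or Vero cells. Each dose–response used at least four concentrations in triplicate, and means were reported.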

The nature of series [3]: Therapeutic index, ratio of CC50 for african green monkey Vero cells to EC50 for HCV1b. Format: cell-based. An outline of the steps: as §1
The nature of series [4]: Therapeutic index, ratio of CC50 for human PBMC to EC50 for HCV1b. An outline of the steps:
as §1

Series [5] has as its system Hepatitis C virus. In words: Antiviral activity against HCV1b infected in human assessed as reduction of viral RNA level at 10 mg after 24 hrs. In kind it is functional, Hepacivirus hominis, genotype 1b.

Where only a bound is given, the exact number is not on record here.

The CC50 is the concentration at which the toxic effect on the cells reaches its halfway point. One may read the EC50 as the midpoint of the concentration-response curve. Broadly, the EC90 is the point of the concentration-response curve where the effect stands at 90%. Consider `COC(=O)N[C@H](C(=O)N1CCC[C@H]1c1ncc(-c2ccc(NS(=O)(=O)c3ccc(-c4cnc([C@@H]5CCCN5C(=O)[C@@H](NC(=O)OC)C(C)C)[nH]4)cc3)cc2)[nH]1)C(C)C`, for which the CC50 in the series on CCRF-CEM was 13 µM; in the series with PBMC, 15 µM; in the series with Vero it was greater than 100 µM. In the series with Hepatitis C virus [1], the EC50 was determined as 100 nM. In the series with Hepatitis C virus [1], the EC90 is greater than 100 nM.

Regarding `COC(=O)N[C@H](C(=O)N1CCC[C@H]1c1ncc(-c2ccc(-c3ccc(-c4ccc(-c5ccc(-c6cnc([C@@H]7CCCN7C(=O)[C@@H](NC(=O)OC)C(C)C)[nH]6)cc5)cc4)cc3)cc2)[nH]1)C(C)C`, the 50% cytotoxic concentration (CC50) in the series with CCRF-CEM, with PBMC and with Vero was greater than 100 µM throughout. Moreover, in the series on Hepatitis C virus [1], the EC50 turned out to be 0.24 nM. For the same compound, the EC90 in the series with Hepatitis C virus [1] came out at 1 nM.

Regarding `COC(=O)N[C@H](C(=O)N1CCC[C@H]1c1ncc(-c2ccc(-c3cnc([C@@H]4CCCN4C(=O)[C@@H](NC(=O)OC)C(C)C)[nH]3)cc2)[nH]1)C(C)C`, the CC50 with CCRF-CEM, in the series with PBMC and in the series on Vero was greater than 100 µM in each case. In the series with Hepatitis C virus [1], the concentration for a half-maximal effect (EC50) was greater than 1 nM.

`COC(=O)N[C@H](C(=O)N1CCC[C@H]1c1ncc(-c2ccc(-c3ccc(-c4ccc(-c5cnc([C@@H]6CCCN6C(=O)[C@@H](NC(=O)OC)C(C)C)[nH]5)cc4)s3)cc2)[nH]1)C(C)C`: the figures for the CC50 with CCRF-CEM, with PBMC and in the series on Vero were 12 µM, 26 µM and greater than 100 µM, respectively. In addition, in the series on Hepatitis C virus [1], the half-maximal effective concentration (EC50) turned out to be 0.1 nM. Also, the EC90 in the series with Hepatitis C virus [1] came to 0.3 nM.

Turning to `COC(=O)N[C@H](C(=O)N1CCC[C@H]1c1ncc(-c2ccc(-c3cn(-c4ccc(-c5cnc([C@@H]6CCCN6C(=O)[C@@H](NC(=O)OC)C(C)C)[nH]5)cc4)nn3)cc2)[nH]1)C(C)C`, the CC50 in the series with CCRF-CEM is 5 µM; with PBMC, 18 µM; in the series on Vero, 35 µM. Also, the 50% effective concentration (EC50) in the series with Hepatitis C virus [1] was 0.2 nM. The EC90 in the series with Hepatitis C virus [1] was determined as 0.9 nM.

As to `COC(=O)N[C@H](C(=O)N1CCC[C@H]1c1ncc(-c2ccc(-c3ccc(-c4cnc([C@@H]5CCCN5C(=O)[C@@H](NC(=O)OC)C(C)C)[nH]4)s3)cc2)[nH]1)C(C)C`, the figures for the CC50 in the series on CCRF-CEM, in the series with PBMC and in the series on Vero were 48 µM, 93 µM and 99 µM, respectively. Moreover, in the series on Hepatitis C virus [1], the EC50 was determined as 90.6 nM. Moreover, in the series with Hepatitis C virus [1], the EC90 was greater than 100 nM.

On to `COC(=O)N[C@H](C(=O)N1CCC[C@H]1c1ncc(-c2ccc(-c3cccc(-c4ccc(-c5cnc([C@@H]6CCCN6C(=O)[C@@H](NC(=O)OC)C(C)C)[nH]5)cc4)c3)cc2)[nH]1)C(C)C`, for which the half-maximal cytotoxic concentration (CC50) is 3 µM in the series with CCRF-CEM, 18 µM in the series on PBMC and greater than 100 µM with Vero. The half-maximal effective concentration (EC50) in the series on Hepatitis C virus [1] came to 0.8 nM. Besides, the EC90 in the series with Hepatitis C virus [1] worked out at 2.9 nM.

With `COC(=O)N[C@H](C(=O)N1CCC[C@H]1c1ncc(-c2ccc(-c3ccc(-c4ccc(-c5cnc([C@@H]6CCCN6C(=O)[C@@H](NC(=O)OC)C(C)C)[nH]5)cn4)cc3)cc2)[nH]1)C(C)C`, the cytotoxic concentration (CC50) in the series with CCRF-CEM came to 31 µM; with PBMC, 5.5 µM; with Vero it was 29 µM. The EC50 with Hepatitis C virus [1] came out at 0.2 nM. Besides, in the series on Hepatitis C virus [1], the EC90 was determined as 0.7 nM.

Regarding `COC(=O)N[C@H](C(=O)N1CCC[C@H]1c1ncc(-c2ccc(Oc3ccc(-c4cnc([C@@H]5CCCN5C(=O)[C@@H](NC(=O)OC)C(C)C)[nH]4)cc3)cc2)[nH]1)C(C)C`, the half-maximal cytotoxic concentration (CC50) with CCRF-CEM was found to be 16 µM; in the series on PBMC it was 16 µM; with Vero, 19 µM. Also, in the series on Hepatitis C virus [1], the concentration giving a half-maximal response (EC50) came out at 30 nM. In addition, in the series with Hepatitis C virus [1], the EC90 came to 90 nM.

`COC(=O)N[C@H](C(=O)N1CCC[C@H]1c1ncc(-c2ccc(-c3ccc(-c4ccc(-c5cnc([C@@H]6CCCN6C(=O)[C@@H](NC(=O)OC)C(C)C)[nH]5)cc4)cc3)cc2)[nH]1)C(C)C`: the half-maximal cytotoxic concentration (CC50) in the series on CCRF-CEM, in the series on PBMC and with Vero was greater than 100 µM throughout. The selectivity ratio in series [2], in series [3] and in series [4] was greater than 4e+06 each time. Also, the EC50 in the series on Hepatitis C virus [1] came out at 0.026 nM. Also, the EC90 in the series on Hepatitis C virus [1] is 0.09 nM.

For the compound `COC(=O)N[C@H](C(=O)N1CCC[C@H]1c1ncc(-c2ccc(-c3ccc(-c4ccc(-c5cnc([C@@H]6CCCN6C(=O)[C@@H](NC(=O)OC)C(C)C)[nH]5)cc4)nc3)cc2)[nH]1)C(C)C`, the CC50 with CCRF-CEM came to 2.3 µM; in the series with PBMC it was 3.9 µM; in the series on Vero, 6.5 µM. For the same compound, the EC50 in the series with Hepatitis C virus [1] came to 0.026 nM. Moreover, the EC90 in the series with Hepatitis C virus [1] turned out to be 0.068 nM.

As to `COC(=O)N[C@H](C(=O)N1CCC[C@H]1c1ncc(-c2ccc(-c3ccc(-c4cnc([C@@H]5CCCN5C(=O)[C@@H](NC(=O)OC)C(C)C)[nH]4)cc3)cc2)[nH]1)C(C)C`, in the series on PBMC, it took 19 µM to reach half-maximal cytotoxicity (CC50). Also, in the series with Hepatitis C virus [1], the EC50 stood at 0.0066 nM and the 90% effect concentration (EC90) stood at 0.023 nM. For the same compound, the Activity in the series on Hepatitis C virus [5] was greater than 3 log10IU/ml.

For the origin of these results see ChEMBL document CHEMBL2021872, “Synthesis and biological evaluation of new potent and selective HCV NS5A inhibitors” (Bioorg Med Chem Lett, 2012).
